Reference: ChEMBL document CHEMBL4219151, “Piperidinyl Ureas Chemically Control Defective in Cullin Neddylation 1 (DCN1)-Mediated Cullin Neddylation” (J Med Chem, 2018)
≈ marks a conversion by molar mass, not a printed value. Calls of active or inactive are those of the source. The calls are words filed in the database; no cut-off is given here.

Test system: not listed separately
Assay: Solubility of the compound at pH 7.4 after 18 hrs by UV-spectroscopy
Type: physicochemical
Conditions: buffer
Procedure, shortened: (§1)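 Measured in triplicate within at least one experiment; values reported as mean ± standard deviation.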

Structure (SMILES)	solubility at 18 h
CC(C)(C)N1CCC(N(Cc2ccc3c(c2)OCO3)C(=O)Nc2cccc(C(F)(F)F)c2)CC1	75 µM (≈ 35.8 µg/mL)
CCCCN1CCC(N(Cc2ccc3c(c2)OCO3)C(=O)Nc2cccc(C(F)(F)F)c2)CC1	71 µM (≈ 33.9 µg/mL)
CCCC(C)N1CCC(N(Cc2ccccc2)C(=O)Nc2cccc(C(F)(F)F)c2)CC1 (stereo not drawn)	57 µM (≈ 25.5 µg/mL)
CCCN1CCC(N(Cc2cc(F)cc(C(F)(F)F)c2)C(=O)Nc2cccc(C(F)(F)F)c2)CC1	37 µM (≈ 18.7 µg/mL)
CCCN1CCC(N(Cc2ccccc2)C(=O)Nc2cccc(C(F)(F)F)c2)CC1	39 µM (≈ 16.4 µg/mL)
CCCCN1CCC(N(Cc2ccccc2)C(=O)Nc2cccc(C(F)(F)F)c2)CC1	70 µM (≈ 30.3 µg/mL)
CCCN1CCC(N(Cc2ccco2)C(=O)Nc2cccc(C(F)(F)F)c2)CC1	69 µM (≈ 28.3 µg/mL)

Biological target: T1, DCN1-like protein 5 (Homo sapiens) (UniProt Q9BTE7)
T1 sequence (whole entry): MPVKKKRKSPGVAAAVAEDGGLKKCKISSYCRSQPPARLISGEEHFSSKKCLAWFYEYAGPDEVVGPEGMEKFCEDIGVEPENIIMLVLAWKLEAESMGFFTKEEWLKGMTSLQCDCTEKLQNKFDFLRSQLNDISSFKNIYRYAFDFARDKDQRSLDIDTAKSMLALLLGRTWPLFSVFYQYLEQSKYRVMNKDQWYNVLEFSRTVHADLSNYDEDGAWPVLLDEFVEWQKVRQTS
Assay: Inhibition of human DCN5-mediated cullin neddylation assessed as reduction in transfer of fluorescein-5-maleimide-tagged NEDD8 from N-terminally acetylated human UBE2M to CUL2-CTD at 50 uM measured for 1 min by pulse-chase assay
Conditions: not given

Structure (SMILES)	inhibition
CCCC(C)N1CCC(N(Cc2ccccc2)C(=O)Nc2cccc(C(F)(F)F)c2)CC1 (stereo not drawn)	inactive

Test system: BJ
Assay: Growth inhibition of human BJ cells
Type: cell-based
Conditions: not given
Procedure, shortened: (§2)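 In vitro monolayer proliferation assay in BJ cells (normal fibroblasts lacking DCN1 amplification) and HCC95 cells (squamous cell carcinoma line carrying DCN1 amplification). EC50 is reported as mean ± standard deviation from at least one experiment run in triplicate. A ">" value means less than 50% growth inhibition at the highest concentration tested.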

Structure (SMILES)	EC50
CC(C)(C)N1CCC(N(Cc2ccc3c(c2)OCO3)C(=O)Nc2cccc(C(F)(F)F)c2)CC1	> 40000 nM
CCCCN1CCC(N(Cc2ccc3c(c2)OCO3)C(=O)Nc2cccc(C(F)(F)F)c2)CC1	> 40000 nM
CCCC(C)N1CCC(N(Cc2ccccc2)C(=O)Nc2cccc(C(F)(F)F)c2)CC1 (stereo not drawn)	> 40000 nM
CCCN1CCC(N(Cc2cc(F)cc(C(F)(F)F)c2)C(=O)Nc2cccc(C(F)(F)F)c2)CC1	> 23000 nM
CCCN1CCC(N(Cc2ccccc2)C(=O)Nc2cccc(C(F)(F)F)c2)CC1	> 23000 nM
CCCCN1CCC(N(Cc2ccccc2)C(=O)Nc2cccc(C(F)(F)F)c2)CC1	> 40000 nM
CCCN1CCC(N(Cc2ccco2)C(=O)Nc2cccc(C(F)(F)F)c2)CC1	> 23000 nM

Biological target: NEDD8 activating enzyme (Homo sapiens) (UniProt Q8TBC4+Q13564)
Assay: Inhibition of human NAE1-UBA3 E1 activating enzyme assessed as reduction in CUL3 neddylation by measuring inhibition of UBE2M thiol-ester formation at 50 uM up to 60 mins by pulse-chase assay
Type: protein-complex assay
Conditions: not given

Structure (SMILES)	inhibition
CCCC(C)N1CCC(N(Cc2ccccc2)C(=O)Nc2cccc(C(F)(F)F)c2)CC1 (stereo not drawn)	inactive
CCCCN1CCC(N(Cc2ccccc2)C(=O)Nc2cccc(C(F)(F)F)c2)CC1	inactive

Biological target: T2, DCN1-like protein 3 (Homo sapiens) (UniProt Q8IWE4)
T2 sequence (whole entry): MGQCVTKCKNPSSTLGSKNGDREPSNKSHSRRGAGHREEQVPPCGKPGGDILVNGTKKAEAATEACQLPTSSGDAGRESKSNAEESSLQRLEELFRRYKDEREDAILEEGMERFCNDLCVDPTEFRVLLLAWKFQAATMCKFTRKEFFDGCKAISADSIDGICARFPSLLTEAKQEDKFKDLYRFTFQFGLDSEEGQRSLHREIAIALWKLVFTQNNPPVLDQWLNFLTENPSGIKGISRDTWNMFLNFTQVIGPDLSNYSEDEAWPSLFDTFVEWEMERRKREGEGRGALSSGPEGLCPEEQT
Assay: Inhibition of human DCN3 stimulated N-terminal cys-tagged NEDD8 transfer from UBE2F to CUL2(CTD)-RBX1 at 10 uM measured up to 2 mins by pulse-chase assay
Conditions: not given

Structure (SMILES)	inhibition
CCCC(C)N1CCC(N(Cc2ccccc2)C(=O)Nc2cccc(C(F)(F)F)c2)CC1 (stereo not drawn)	inactive
CCCCN1CCC(N(Cc2ccccc2)C(=O)Nc2cccc(C(F)(F)F)c2)CC1	inactive

Test system: HCC95
Assay: Growth inhibition of human HCC95 cells
Type: functional, cell-based
Conditions: not given
Procedure, shortened: as §2

Structure (SMILES)	EC50
CC(C)(C)N1CCC(N(Cc2ccc3c(c2)OCO3)C(=O)Nc2cccc(C(F)(F)F)c2)CC1	> 40000 nM
CCCCN1CCC(N(Cc2ccc3c(c2)OCO3)C(=O)Nc2cccc(C(F)(F)F)c2)CC1	46000 nM
CCCC(C)N1CCC(N(Cc2ccccc2)C(=O)Nc2cccc(C(F)(F)F)c2)CC1 (stereo not drawn)	47000 nM
CCCN1CCC(N(Cc2cc(F)cc(C(F)(F)F)c2)C(=O)Nc2cccc(C(F)(F)F)c2)CC1	21000 nM
CCCN1CCC(N(Cc2ccccc2)C(=O)Nc2cccc(C(F)(F)F)c2)CC1	> 40000 nM
CCCCN1CCC(N(Cc2ccccc2)C(=O)Nc2cccc(C(F)(F)F)c2)CC1	> 40000 nM
CCCN1CCC(N(Cc2ccco2)C(=O)Nc2cccc(C(F)(F)F)c2)CC1	> 23000 nM

Organism: Homo sapiens
Assay: Inhibition of human RBX1-catalyzed CUL2(CTD) neddylation assessed as reduction in transfer of N-terminal cys-tagged NEDD8 from UBE2M to CUL2-CTD at 12.5 uM measured up to 6 mins by pulse-chase assay
Conditions: not given
Procedure, shortened: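 In vitro pulse-chase monitoring NEDD8 transfer from UBE2M to the CUL2 C-terminal domain, stimulated by DCN1 together with RBX1. The CUL2 domain stands in for cullins 1-5. The assay is a variation of a previously published pulse-chase format, also run against each of the five DCN family members.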

Structure (SMILES)	inhibition
CC(C)(C)N1CCC(N(Cc2ccc3c(c2)OCO3)C(=O)Nc2cccc(C(F)(F)F)c2)CC1	inactive
CCCC(C)N1CCC(N(Cc2ccccc2)C(=O)Nc2cccc(C(F)(F)F)c2)CC1 (stereo not drawn)	inactive
CCCN1CCC(N(Cc2cc(F)cc(C(F)(F)F)c2)C(=O)Nc2cccc(C(F)(F)F)c2)CC1	inactive
CCCCN1CCC(N(Cc2ccccc2)C(=O)Nc2cccc(C(F)(F)F)c2)CC1	inactive

Biological target: T3, DCN1-like protein 1 (Homo sapiens, UniProt Q96GG9)
T3 sequence (Q96GG9 whole entry): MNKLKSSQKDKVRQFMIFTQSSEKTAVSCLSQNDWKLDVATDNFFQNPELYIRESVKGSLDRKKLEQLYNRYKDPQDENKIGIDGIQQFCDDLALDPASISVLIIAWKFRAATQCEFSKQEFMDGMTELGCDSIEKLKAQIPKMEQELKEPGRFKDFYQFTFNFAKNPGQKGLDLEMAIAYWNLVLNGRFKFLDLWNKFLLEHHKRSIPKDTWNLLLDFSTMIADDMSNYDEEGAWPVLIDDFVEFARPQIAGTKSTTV
Assay: Inhibition of human DCN1-mediated cullin neddylation assessed as reduction in transfer of fluorescein-5-maleimide-tagged NEDD8 from N-terminally acetylated human UBE2M to CUL2-CTD measured for 10 sec by pulse-chase assay
Conditions: not given

Structure (SMILES)	EC50
CC(C)(C)N1CCC(N(Cc2ccc3c(c2)OCO3)C(=O)Nc2cccc(C(F)(F)F)c2)CC1	370 nM
CCCCN1CCC(N(Cc2ccc3c(c2)OCO3)C(=O)Nc2cccc(C(F)(F)F)c2)CC1	110 nM
CCCC(C)N1CCC(N(Cc2ccccc2)C(=O)Nc2cccc(C(F)(F)F)c2)CC1 (stereo not drawn)	79 nM
CCCN1CCC(N(Cc2cc(F)cc(C(F)(F)F)c2)C(=O)Nc2cccc(C(F)(F)F)c2)CC1	180 nM
CCCN1CCC(N(Cc2ccccc2)C(=O)Nc2cccc(C(F)(F)F)c2)CC1	400 nM
CCCCN1CCC(N(Cc2ccccc2)C(=O)Nc2cccc(C(F)(F)F)c2)CC1	140 nM
CCCN1CCC(N(Cc2ccco2)C(=O)Nc2cccc(C(F)(F)F)c2)CC1	570 nM

Biological target: T2, DCN1-like protein 3 (Homo sapiens)
Assay: Inhibition of human DCN3-mediated cullin neddylation assessed as reduction in transfer of fluorescein-5-maleimide-tagged NEDD8 from N-terminally acetylated human UBE2M to CUL2-CTD at 50 uM measured for 2 mins by pulse-chase assay
Conditions: not given

Structure (SMILES)	inhibition
CCCC(C)N1CCC(N(Cc2ccccc2)C(=O)Nc2cccc(C(F)(F)F)c2)CC1 (stereo not drawn)	inactive

Biological target: DCN1-like protein 2 (Homo sapiens) (UniProt Q6PH85)
Sequence (Q6PH85 whole entry): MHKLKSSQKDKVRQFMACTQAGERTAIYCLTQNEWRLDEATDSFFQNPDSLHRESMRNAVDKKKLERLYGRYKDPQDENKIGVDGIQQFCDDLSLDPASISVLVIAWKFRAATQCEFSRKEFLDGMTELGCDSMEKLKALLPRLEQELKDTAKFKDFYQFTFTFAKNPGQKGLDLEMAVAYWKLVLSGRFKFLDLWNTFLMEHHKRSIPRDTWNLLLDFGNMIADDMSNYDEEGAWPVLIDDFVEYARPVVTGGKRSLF
Assay: Inhibition of human DCN2-mediated cullin neddylation assessed as reduction in transfer of fluorescein-5-maleimide-tagged NEDD8 from N-terminally acetylated human UBE2M to CUL2-CTD at 12.5 and 50 uM measured for 10 sec by pulse-chase assay
Conditions: not given

Structure (SMILES)	inhibition
CCCC(C)N1CCC(N(Cc2ccccc2)C(=O)Nc2cccc(C(F)(F)F)c2)CC1 (stereo not drawn)	Active

Biological target: T4, DCN1-like protein 4 (Homo sapiens) (UniProt Q92564)
T4 sequence (whole entry): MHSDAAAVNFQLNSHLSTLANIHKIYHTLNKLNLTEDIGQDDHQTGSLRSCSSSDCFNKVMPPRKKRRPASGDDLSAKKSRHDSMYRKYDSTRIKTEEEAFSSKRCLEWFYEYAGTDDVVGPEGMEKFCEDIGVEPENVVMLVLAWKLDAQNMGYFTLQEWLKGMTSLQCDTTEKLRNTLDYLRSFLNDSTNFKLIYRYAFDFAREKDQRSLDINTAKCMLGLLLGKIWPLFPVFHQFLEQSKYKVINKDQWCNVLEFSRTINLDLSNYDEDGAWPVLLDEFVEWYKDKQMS
Assay: Inhibition of human DCN4-mediated cullin neddylation assessed as reduction in transfer of fluorescein-5-maleimide-tagged NEDD8 from N-terminally acetylated human UBE2M to CUL2-CTD at 50 uM measured for 1 min by pulse-chase assay
Conditions: not given

Structure (SMILES)	inhibition
CCCC(C)N1CCC(N(Cc2ccccc2)C(=O)Nc2cccc(C(F)(F)F)c2)CC1 (stereo not drawn)	inactive

Biological target: T3, DCN1-like protein 1
Assay: Binding affinity biotinylated human GST-tagged DCN1 by ITC method
Conditions: not given

Structure (SMILES)	Kd
CCCC(C)N1CCC(N(Cc2ccccc2)C(=O)Nc2cccc(C(F)(F)F)c2)CC1 (stereo not drawn)	140 nM
CCCN1CCC(N(Cc2ccccc2)C(=O)Nc2cccc(C(F)(F)F)c2)CC1	860 nM
CCCCN1CCC(N(Cc2ccccc2)C(=O)Nc2cccc(C(F)(F)F)c2)CC1	700 nM
CCCN1CCC(N(Cc2ccco2)C(=O)Nc2cccc(C(F)(F)F)c2)CC1	700 nM

Test system: not listed separately
Assay: Permeability of the compound at 10 uM by PAMPA
Type: ADME
Conditions: PAMPA; read-out: permeability
Procedure, shortened: as §1

Structure (SMILES)	Papp at 10 µM
CC(C)(C)N1CCC(N(Cc2ccc3c(c2)OCO3)C(=O)Nc2cccc(C(F)(F)F)c2)CC1	> 2200 ×10⁻⁶ cm/s
CCCCN1CCC(N(Cc2ccc3c(c2)OCO3)C(=O)Nc2cccc(C(F)(F)F)c2)CC1	> 2200 ×10⁻⁶ cm/s
CCCN1CCC(N(Cc2cc(F)cc(C(F)(F)F)c2)C(=O)Nc2cccc(C(F)(F)F)c2)CC1	> 2200 ×10⁻⁶ cm/s
CCCCN1CCC(N(Cc2ccccc2)C(=O)Nc2cccc(C(F)(F)F)c2)CC1	> 2200 ×10⁻⁶ cm/s
CCCN1CCC(N(Cc2ccco2)C(=O)Nc2cccc(C(F)(F)F)c2)CC1	> 2200 ×10⁻⁶ cm/s

Same assay, conditions: pampa, 10 µM

Structure (SMILES)	permeability
CCCC(C)N1CCC(N(Cc2ccccc2)C(=O)Nc2cccc(C(F)(F)F)c2)CC1 (stereo not drawn)	1400 ×10⁻⁶ cm/s
CCCN1CCC(N(Cc2ccccc2)C(=O)Nc2cccc(C(F)(F)F)c2)CC1	1800 ×10⁻⁶ cm/s

Biological target: T3, DCN1-like protein 1
Conditions: not given

Structure (SMILES)	IC50
CC(C)(C)N1CCC(N(Cc2ccc3c(c2)OCO3)C(=O)Nc2cccc(C(F)(F)F)c2)CC1	310 nM
CCCCN1CCC(N(Cc2ccc3c(c2)OCO3)C(=O)Nc2cccc(C(F)(F)F)c2)CC1	360 nM
CCCC(C)N1CCC(N(Cc2ccccc2)C(=O)Nc2cccc(C(F)(F)F)c2)CC1 (stereo not drawn)	62 nM
CCCN1CCC(N(Cc2cc(F)cc(C(F)(F)F)c2)C(=O)Nc2cccc(C(F)(F)F)c2)CC1	1000 nM
CCCN1CCC(N(Cc2ccccc2)C(=O)Nc2cccc(C(F)(F)F)c2)CC1	820 nM
CCCCN1CCC(N(Cc2ccccc2)C(=O)Nc2cccc(C(F)(F)F)c2)CC1	260 nM
CCCN1CCC(N(Cc2ccco2)C(=O)Nc2cccc(C(F)(F)F)c2)CC1	750 nM
